Results as given in PubChem BioAssay AID2430 (Vanderbilt High Throughput Screening Facility, 2010).
Active and inactive are the calls of the source. No rule for the calls is given here.

target: Muscarinic acetylcholine receptor M2 (Homo sapiens) (UniProt P08172); test: potentiation of ACh calcium response at M2 – cell-based, CHO-K1 M2/Gqi5, Fluo-4 calcium, ACh EC20, selectivity assay for M1 muscarinic PAM project, dose response (AID 2430); settings: CHO-K1 M2/Gqi5 calcium Fluo-4, ACh EC20 PAM mode; series mostly up to 30 µM
Sequence (P08172 whole entry, looked up): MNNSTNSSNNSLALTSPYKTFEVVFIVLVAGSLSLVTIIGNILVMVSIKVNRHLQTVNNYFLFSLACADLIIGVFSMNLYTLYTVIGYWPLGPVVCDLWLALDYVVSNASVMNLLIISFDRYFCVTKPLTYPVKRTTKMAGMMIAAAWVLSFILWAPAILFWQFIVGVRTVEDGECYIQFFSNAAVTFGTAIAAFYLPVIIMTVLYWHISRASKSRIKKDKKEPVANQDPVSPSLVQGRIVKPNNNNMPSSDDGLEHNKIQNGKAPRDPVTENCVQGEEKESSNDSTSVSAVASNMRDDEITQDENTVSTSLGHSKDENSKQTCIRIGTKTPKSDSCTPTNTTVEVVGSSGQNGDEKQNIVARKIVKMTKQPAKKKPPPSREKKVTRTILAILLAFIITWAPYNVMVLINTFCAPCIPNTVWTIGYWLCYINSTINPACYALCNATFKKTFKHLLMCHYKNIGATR
In short: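 material = human M2/Gqi5-transfected CHO-K1 cells | medium = HEPES- and probenecid-supplemented HBSS, pH 7.4 | also added = ACh near EC20 | dosing = 0.3% final DMSO | schedule = 37 °C dye loading, 1.5 min compound, 50 s ACh, 25 °C | signal = calcium flux measured with Fluo-4 fluorescent dye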

outcome, inactive:
O=C1C(=O)N(Cc2ccc(Oc3ccccc3)cc2)c2ccc(OC(F)(F)F)cc21
Cc1cc(NC(=O)CS(=O)(=O)c2cn(Cc3cc(Br)ccc3F)c3ccccc23)no1
Cn1cc(-c2cc(F)c(CN3C(=O)C(=O)c4ccccc43)c(F)c2)cn1
Cn1cc(-c2ccc(CN3C(=O)C(=O)c4ccccc43)c(F)c2)cn1
